Experimental data reported in ChEMBL document CHEMBL4052773, “Synthesis and diabetic neuropathic pain-alleviating effects of 2N-(pyrazol-3-yl)methylbenzo[d]isothiazole-1,1-dioxide derivatives” (Bioorg Med Chem, 2017).
Calls of active or inactive are those of the source. The rule behind the calls is not given here.

Tests used:
[1] = Stability in human liver microsomes assessed as parent compound remaining at 1 uM after 30 mins in presence of NADPH by LC-MS/MS analysis; format: ADME, microsome; settings: read-out: Stability
Summary of the method: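 Test compound at 1 μM was incubated with pooled human liver microsomes in potassium phosphate buffer with 1.2 mM NADPH at 37 °C for 30 min. The reaction was stopped with cold acetonitrile containing internal standard. Supernatant was analysed by LC-MS/MS for % remaining.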

[2] = biological target: T1, Voltage-dependent T-type calcium channel subunit alpha-1H (Homo sapiens, UniProt O95180); experiment: Inhibition of Cav3.2 alpha1H (unknown origin) expressed in HEK293 cells assessed as reduction in KCl-induced depolarization mediated intracellular Ca2+ level at 10 uM by fluo3/AM based high throughput screening assay relative to control; format: cell-based
T1 sequence (O95180 whole entry): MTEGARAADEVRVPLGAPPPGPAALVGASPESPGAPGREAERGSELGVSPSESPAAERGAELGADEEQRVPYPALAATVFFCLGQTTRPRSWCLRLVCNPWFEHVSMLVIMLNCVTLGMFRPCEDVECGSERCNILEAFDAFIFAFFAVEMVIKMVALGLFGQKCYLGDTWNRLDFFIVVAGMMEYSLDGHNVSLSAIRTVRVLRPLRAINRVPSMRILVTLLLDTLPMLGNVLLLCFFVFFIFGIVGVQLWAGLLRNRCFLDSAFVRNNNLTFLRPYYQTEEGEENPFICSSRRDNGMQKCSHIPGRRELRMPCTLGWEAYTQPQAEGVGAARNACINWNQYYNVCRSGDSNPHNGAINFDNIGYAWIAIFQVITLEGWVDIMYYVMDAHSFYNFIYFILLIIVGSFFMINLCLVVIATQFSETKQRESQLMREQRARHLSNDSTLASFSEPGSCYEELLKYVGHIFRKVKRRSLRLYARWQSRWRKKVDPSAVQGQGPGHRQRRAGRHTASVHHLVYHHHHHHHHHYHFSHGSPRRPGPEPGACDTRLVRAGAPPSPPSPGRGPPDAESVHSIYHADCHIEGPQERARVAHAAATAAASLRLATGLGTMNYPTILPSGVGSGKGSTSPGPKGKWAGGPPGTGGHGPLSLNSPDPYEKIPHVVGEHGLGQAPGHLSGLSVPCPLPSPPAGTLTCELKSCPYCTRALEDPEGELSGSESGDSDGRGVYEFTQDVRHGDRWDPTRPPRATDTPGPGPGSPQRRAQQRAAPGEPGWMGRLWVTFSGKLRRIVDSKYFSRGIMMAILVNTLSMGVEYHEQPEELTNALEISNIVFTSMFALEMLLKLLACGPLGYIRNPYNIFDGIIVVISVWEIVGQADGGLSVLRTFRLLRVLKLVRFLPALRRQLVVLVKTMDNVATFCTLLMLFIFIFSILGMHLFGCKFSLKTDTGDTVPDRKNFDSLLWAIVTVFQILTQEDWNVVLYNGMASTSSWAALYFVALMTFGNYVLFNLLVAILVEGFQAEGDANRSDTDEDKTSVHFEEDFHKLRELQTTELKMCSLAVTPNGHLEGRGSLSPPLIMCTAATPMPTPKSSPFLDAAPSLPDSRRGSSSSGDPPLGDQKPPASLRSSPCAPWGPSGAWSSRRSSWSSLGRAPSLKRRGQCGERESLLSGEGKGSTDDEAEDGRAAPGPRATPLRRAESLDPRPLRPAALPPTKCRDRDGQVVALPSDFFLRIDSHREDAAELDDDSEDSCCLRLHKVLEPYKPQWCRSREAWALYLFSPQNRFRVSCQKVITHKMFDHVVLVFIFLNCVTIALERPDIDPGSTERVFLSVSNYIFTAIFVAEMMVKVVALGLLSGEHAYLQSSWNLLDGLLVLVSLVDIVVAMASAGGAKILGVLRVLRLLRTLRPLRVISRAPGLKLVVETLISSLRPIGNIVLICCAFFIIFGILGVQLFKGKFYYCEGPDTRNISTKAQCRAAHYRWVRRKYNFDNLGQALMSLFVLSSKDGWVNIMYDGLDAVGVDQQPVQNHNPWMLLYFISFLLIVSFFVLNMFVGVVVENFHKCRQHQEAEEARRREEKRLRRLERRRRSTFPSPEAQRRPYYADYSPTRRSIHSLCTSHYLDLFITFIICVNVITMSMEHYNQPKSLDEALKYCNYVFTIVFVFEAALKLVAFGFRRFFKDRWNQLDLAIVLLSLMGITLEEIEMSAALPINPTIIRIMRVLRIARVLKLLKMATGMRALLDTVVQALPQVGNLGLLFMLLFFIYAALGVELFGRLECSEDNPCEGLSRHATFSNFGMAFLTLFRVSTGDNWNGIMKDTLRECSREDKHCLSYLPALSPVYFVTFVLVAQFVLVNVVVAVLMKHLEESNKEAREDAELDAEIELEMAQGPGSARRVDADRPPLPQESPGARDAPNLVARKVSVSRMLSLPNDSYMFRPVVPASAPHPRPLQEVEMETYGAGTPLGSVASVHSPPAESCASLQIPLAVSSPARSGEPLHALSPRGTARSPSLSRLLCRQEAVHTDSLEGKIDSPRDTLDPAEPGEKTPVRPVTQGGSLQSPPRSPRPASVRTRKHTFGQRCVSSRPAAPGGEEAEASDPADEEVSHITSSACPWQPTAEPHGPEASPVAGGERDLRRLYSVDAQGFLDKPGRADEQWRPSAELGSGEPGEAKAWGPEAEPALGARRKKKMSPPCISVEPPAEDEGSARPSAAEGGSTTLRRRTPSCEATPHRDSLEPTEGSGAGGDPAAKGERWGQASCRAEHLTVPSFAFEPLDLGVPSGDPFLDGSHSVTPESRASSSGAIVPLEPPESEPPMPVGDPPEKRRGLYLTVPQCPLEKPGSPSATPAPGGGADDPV
Summary of the method: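 HEK293 cells stably expressing the T-type channel were kept under puromycin/geneticin selection with 10% FBS at 37 °C and 5% CO2. Cells were seeded at 4×10^4 per well and loaded with fluo3/AM plus 0.001% Pluronic F-127 in HEPES buffer (pH 7.4, 1.8 mM CaCl2) for 60 min at room temperature. The KCl depolarisation-evoked [Ca2+]i rise was read on FDSS6000.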

[3] = biological target: CYP3A4 (Homo sapiens, UniProt P08684); experiment: Inhibition of recombinant human CYP3A4 expressed in baculosomes assessed as residual activity at 10 uM using vivid BOMCC/DBOMF/BOMR as substrate after 15 mins in presence of NADPH by fluorescence assay relative to control; format: ADME; settings: probe Vivid BOMCC/DBOMF/BOMR, read-out: Activity
Chain of CYP3A4 (P08684 whole entry, canonical isoform): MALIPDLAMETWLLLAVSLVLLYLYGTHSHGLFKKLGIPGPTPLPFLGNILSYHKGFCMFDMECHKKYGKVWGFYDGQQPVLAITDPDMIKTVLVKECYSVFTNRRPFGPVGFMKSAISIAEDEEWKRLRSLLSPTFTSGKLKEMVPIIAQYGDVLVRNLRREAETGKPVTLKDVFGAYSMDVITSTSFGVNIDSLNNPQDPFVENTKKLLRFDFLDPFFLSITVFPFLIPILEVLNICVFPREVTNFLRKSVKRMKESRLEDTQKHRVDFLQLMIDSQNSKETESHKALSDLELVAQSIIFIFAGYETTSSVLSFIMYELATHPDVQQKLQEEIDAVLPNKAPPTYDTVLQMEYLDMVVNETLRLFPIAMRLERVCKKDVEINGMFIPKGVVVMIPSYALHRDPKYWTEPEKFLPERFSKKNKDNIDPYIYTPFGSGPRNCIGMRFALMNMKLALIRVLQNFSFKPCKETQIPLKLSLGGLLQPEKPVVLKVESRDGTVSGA
Summary of the method: (§1)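 Test compounds at 10 μM were premixed with baculosome CYP plus a regeneration system. After 15 min at 37 °C, Vivid substrates and NADPH were added. Remaining enzyme activity was read by fluorescence and expressed as % of control, as mean ± SD of triplicates. Isoform-selective inhibitors served as positive controls.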

[4] = biological target: T1, Voltage-dependent T-type calcium channel subunit alpha-1H; experiment: Inhibition of Cav3.2 alpha1H (unknown origin) expressed in HEK293 cells by whole-cell patch clamp assay; format: cell-based
Summary of the method: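 Whole-cell patch clamp was done on T-type channel-expressing cells. Currents were evoked every 15 s by a 50-ms step from −100 mV to −30 mV. IC50 for peak current was obtained by fitting a dose-response curve and given ± SD.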

[5] = biological target: CYP2C9 (Homo sapiens, UniProt P11712); experiment: Inhibition of recombinant human CYP2C9 expressed in baculosomes assessed as residual activity at 10 uM using vivid BOMCC/BOMF/OOMR as substrate after 15 mins in presence of NADPH by fluorescence assay relative to control; format: ADME; settings: probe Vivid BOMCC/BOMF/OOMR, read-out: Activity; summary of the method: as §1
Chain of CYP2C9 (P11712 whole entry): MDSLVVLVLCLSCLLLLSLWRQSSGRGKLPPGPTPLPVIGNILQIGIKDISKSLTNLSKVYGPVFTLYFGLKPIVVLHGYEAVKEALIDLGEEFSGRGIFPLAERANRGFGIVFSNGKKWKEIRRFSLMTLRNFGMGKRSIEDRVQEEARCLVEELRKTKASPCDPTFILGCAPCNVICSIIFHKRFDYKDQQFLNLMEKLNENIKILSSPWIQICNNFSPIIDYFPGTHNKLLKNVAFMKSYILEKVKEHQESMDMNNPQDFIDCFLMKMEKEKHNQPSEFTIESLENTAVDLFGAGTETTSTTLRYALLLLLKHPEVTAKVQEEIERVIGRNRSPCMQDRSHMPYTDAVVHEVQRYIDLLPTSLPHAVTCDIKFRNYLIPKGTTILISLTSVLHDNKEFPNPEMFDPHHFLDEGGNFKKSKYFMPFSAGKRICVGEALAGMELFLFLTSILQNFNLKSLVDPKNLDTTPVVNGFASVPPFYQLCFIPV

[6] = biological target: CYP2D6 (Homo sapiens, UniProt P10635); experiment: Inhibition of recombinant human CYP2D6 expressed in baculosomes assessed as residual activity at 10 uM using vivid EOMCC/MOBFC as substrate after 15 mins in presence of NADPH by fluorescence assay relative to control; format: ADME; settings: probe Vivid EOMCC/MOBFC, read-out: Activity; summary of the method: as §1
Chain of CYP2D6 (P10635 whole entry): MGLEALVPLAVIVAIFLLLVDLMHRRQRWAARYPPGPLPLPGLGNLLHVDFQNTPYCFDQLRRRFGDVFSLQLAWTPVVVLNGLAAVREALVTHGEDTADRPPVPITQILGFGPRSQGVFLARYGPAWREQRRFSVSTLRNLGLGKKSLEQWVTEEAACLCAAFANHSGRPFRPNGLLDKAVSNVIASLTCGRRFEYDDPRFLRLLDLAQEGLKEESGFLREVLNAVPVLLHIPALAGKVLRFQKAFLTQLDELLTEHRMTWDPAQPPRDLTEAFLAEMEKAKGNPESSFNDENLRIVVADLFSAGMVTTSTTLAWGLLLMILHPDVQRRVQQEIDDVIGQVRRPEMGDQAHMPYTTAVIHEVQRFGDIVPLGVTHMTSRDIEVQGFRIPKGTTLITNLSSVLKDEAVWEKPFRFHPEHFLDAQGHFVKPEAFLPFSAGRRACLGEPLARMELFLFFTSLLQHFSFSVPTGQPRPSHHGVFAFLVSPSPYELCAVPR

[7] = biological target: T2, CYP1A2 (Homo sapiens, UniProt P05177); experiment: Inhibition of recombinant human CYP1A2 expressed in baculosomes assessed as residual activity at 10 uM using vivid EOMCC as substrate after 15 mins in presence of NADPH by fluorescence assay relative to control; format: ADME; settings: probe Vivid EOMCC, read-out: Activity; summary of the method: as §1
T2 sequence (P05177 whole entry): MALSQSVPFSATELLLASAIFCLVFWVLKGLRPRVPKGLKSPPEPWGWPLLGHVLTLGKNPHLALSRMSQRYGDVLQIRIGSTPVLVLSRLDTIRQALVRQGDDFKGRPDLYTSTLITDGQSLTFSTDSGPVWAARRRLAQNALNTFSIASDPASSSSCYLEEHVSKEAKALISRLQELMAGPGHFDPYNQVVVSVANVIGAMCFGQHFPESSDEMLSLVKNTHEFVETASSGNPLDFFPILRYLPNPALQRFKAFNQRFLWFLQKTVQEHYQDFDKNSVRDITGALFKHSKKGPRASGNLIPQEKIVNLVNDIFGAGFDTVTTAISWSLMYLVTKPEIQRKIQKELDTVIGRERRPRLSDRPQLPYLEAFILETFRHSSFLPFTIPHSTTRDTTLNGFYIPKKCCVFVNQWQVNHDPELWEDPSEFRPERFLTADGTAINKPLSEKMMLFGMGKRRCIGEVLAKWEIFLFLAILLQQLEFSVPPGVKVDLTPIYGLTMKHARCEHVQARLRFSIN

[8] = tested on: Rattus norvegicus; experiment: Anti-algetic activity in rat streptozotocin-induced neuropathic pain model assessed as reduction in heat hypersensitivity at 100 mg/kg, po measured after 1 to 5 hrs; format: functional, organism-based
Summary of the method: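 Type 1 diabetes induced in rats by intraperitoneal STZ (65 mg/kg); after 4 weeks, neuropathic rats selected by blood glucose level and pain behaviour. Single oral dose of 100 mg/kg given to groups of 5 or 6 rats; heat hypersensitivity tested at 1, 3 and 5 h. Changes compared with pre-administration values by paired t-test.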

[9] = tested on: Rattus norvegicus; experiment: Anti-algetic activity in rat streptozotocin-induced neuropathic pain model assessed as reduction in mechanical allodynia at 100 mg/kg, po measured after 1 to 5 hrs; format: functional, organism-based
Summary of the method: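 Rats made diabetic by intraperitoneal STZ (65 mg/kg); 4 weeks later, rats with established neuropathic pain chosen by blood glucose level and behavioural testing. Single oral 100 mg/kg dose given to groups of 5 or 6 rats. Mechanical allodynia measured with von Frey filaments at 1, 3 and 5 h; paired t-test against pre-administration values.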

[10] = Cmax in rat at 10 mg/kg, po; format: ADME, organism-based; set-up: dose 10 mg/kg, route oral; settings: in vivo
Summary of the method: (§2)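 Male rats dosed at 10 mg/kg, intravenously (n = 5) or orally (n = 4). Parameters taken from the plasma concentration-time curve and reported as mean ± SD. Brain-to-plasma ratio measured 2 h after dosing. Tmax given as median with range.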

[11] = AUClast in rat at 10 mg/kg, iv; format: ADME, organism-based; set-up: dose 10 mg/kg, route intravenous, time 0 - last; settings: in vivo; summary of the method: as §2
[12] = Tmax in rat at 10 mg/kg, po; format: ADME, organism-based; settings: in vivo; summary of the method: as §2
[13] = tested on: Rattus norvegicus; experiment: Anti-algetic activity in rat streptozotocin-induced neuropathic pain model assessed as reduction in heat hypersensitivity at 50 mg/kg, po measured after 3 hrs in presence of gabapentin; format: functional, organism-based
Summary of the method: (§3)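 Neuropathic pain was induced in rats by i.p. streptozotocin at 65 mg/kg and confirmed at 4 weeks by glucose and behaviour. Rats received a single oral 50 mg/kg dose, alone or together with gabapentin at 50 mg/kg (n = 6–7). Mechanical allodynia (von Frey) and heat hypersensitivity were tested at 1, 3 and 5 h. Paired t-test was used versus pre-dose.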

[14] = AUC (0 to infinity) in rat at 10 mg/kg, iv; format: ADME, organism-based; set-up: dose 10 mg/kg, route intravenous, time infinity; settings: in vivo; summary of the method: as §2
[15] = Ratio of drug level in brain to plasma in rat at 10 mg/kg, iv measured at 2 hrs post dose; format: ADME, organism-based; settings: brain and plasma, read-out: BPR; summary of the method: as §2
[16] = Terminal half-life in rat at 10 mg/kg, po; format: ADME, organism-based; settings: in vivo, read-out: beta t1/2; summary of the method: as §2
[17] = tested on: Rattus norvegicus; experiment: Anti-algetic activity in rat streptozotocin-induced neuropathic pain model assessed as reduction in mechanical allodynia at 50 mg/kg, po measured after 1 to 5 hrs; format: functional, organism-based; summary of the method: as §3
[18] = Terminal half-life in rat at 10 mg/kg, iv; format: ADME, organism-based; settings: in vivo, read-out: beta t1/2; summary of the method: as §2
[19] = tested on: Rattus norvegicus; experiment: Anti-algetic activity in rat streptozotocin-induced neuropathic pain model assessed as reduction in mechanical allodynia at 100 mg/kg, po measured after 3 hrs; format: functional, organism-based
Summary of the method: (§4)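 STZ-diabetic rats were made by i.p. streptozotocin at 65 mg/kg. After 4 weeks, rats with confirmed neuropathic pain were selected by blood glucose and behavioural testing. A single oral dose of 100 mg/kg was given (n = 5–6). Mechanical allodynia was tested by von Frey, and heat hypersensitivity was also assessed, at 1, 3 and 5 h. Comparison was against pre-dose values by paired t-test.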

[20] = AUClast in rat at 10 mg/kg, po; format: ADME, organism-based; set-up: dose 10 mg/kg, route oral, time 0 - last; settings: in vivo; summary of the method: as §2
[21] = Mean residence time in rat at 10 mg/kg, iv; format: ADME, organism-based; settings: in vivo; summary of the method: as §2
[22] = Ratio of drug level in brain to plasma in rat at 10 mg/kg, po measured at 2 hrs post dose; format: ADME, organism-based; settings: brain and plasma, read-out: BPR; summary of the method: as §2
[23] = tested on: Rattus norvegicus; experiment: Anti-algetic activity in rat streptozotocin-induced neuropathic pain model assessed as reduction in heat hypersensitivity at 100 mg/kg, po measured after 3 hrs; format: functional, organism-based; summary of the method: as §4
[24] = Oral bioavailability in rat at 10 mg/kg; format: ADME, organism-based; settings: in vivo; summary of the method: as §2
[25] = tested on: Rattus norvegicus; experiment: Anti-algetic activity in rat streptozotocin-induced neuropathic pain model assessed as reduction in heat hypersensitivity at 50 mg/kg, po measured after 1 to 5 hrs; format: functional, organism-based; summary of the method: as §3
[26] = AUC (0 to infinity) in rat at 10 mg/kg, po; format: ADME, organism-based; set-up: dose 10 mg/kg, route oral, time infinity; settings: in vivo; summary of the method: as §2
[27] = Clearance in rat at 10 mg/kg, iv; format: ADME, organism-based; settings: in vivo; summary of the method: as §2

Structure (SMILES): CC(C)Cc1cc(CNS(=O)(=O)c2ccccc2)nn1-c1ccccc1
- remaining at 0.5 h, 1 µM [1]: 13.9%

Structure (SMILES): CC(C)(C)n1nc(CN2Cc3ccccc3S2(=O)=O)cc1-c1ccc(C(F)(F)F)cc1
- inhibition [2]: 20.8%

Structure (SMILES): CC(C)Cc1cc(CN(C)S(=O)(=O)c2ccccc2)nn1-c1ccccc1
- inhibition [2]: 54.2%
- remaining at 0.5 h, 1 µM [1]: 1.46%

Structure (SMILES): CC(C)(C)n1nc(CN2Cc3ccccc3S2(=O)=O)cc1-c1ccc(N2CCCCC2)cc1
- inhibition [2]: 16.3%

Structure (SMILES): CC(C)(C)n1nc(CN2Cc3ccccc3S2(=O)=O)cc1-c1ccc(F)cc1
- inhibition [2]: 23.1%

Structure (SMILES): Cc1c(CNS(=O)(=O)c2ccccc2)nn(-c2ccccc2)c1CC(C)C
- activity at 0.25 h, 10 µM [3]: 38.7%
- IC50 [4]: 4.3 µM
- inhibition [2]: 72%
- activity at 0.25 h, 10 µM [5]: 45.2%
- remaining at 0.5 h, 1 µM [1]: 0.26%
- activity at 0.25 h, 10 µM [6]: 45.2%

Structure (SMILES): CC(C)c1cc(CN2Cc3ccccc3S2(=O)=O)nn1C(C)(C)C
- activity at 0.25 h, 10 µM [7]: 123%
- activity at 0.25 h, 10 µM [3]: 52.1%
- IC50 [4]: 3.69 µM
- inhibition [2]: 68%
- activity at 0.25 h, 10 µM [5]: 90.7%
- remaining at 0.5 h, 1 µM [1]: 103%
- activity at 0.25 h, 10 µM [6]: 78.8%

Structure (SMILES): CC(C)n1nc(CN2Cc3ccccc3S2(=O)=O)cc1-c1ccc(F)cc1
- inhibition [2]: 16.5%

Structure (SMILES): CC(C)n1nc(CN2Cc3ccccc3S2(=O)=O)cc1-c1ccccc1
- inhibition [2]: 22.1%

Structure (SMILES): CC(C)(C)n1nc(CN2Cc3ccccc3S2(=O)=O)cc1-c1ccccc1
- inhibition [2]: 18.7%

Structure (SMILES): CC(C)c1cc(CN2Cc3ccccc3S2(=O)=O)nn1-c1ccccc1
- activity at 0.25 h, 10 µM [3]: 47.2%
- IC50 [4]: 2.52 µM
- inhibition [2]: 75.5%
- activity at 0.25 h, 10 µM [5]: 14.2%
- remaining at 0.5 h, 1 µM [1]: 4.69%
- activity at 0.25 h, 10 µM [6]: 86.6%

Structure (SMILES): NCC1(CC(=O)O)CCCCC1
- Activity [8]: Active
- Activity [9]: inactive

Structure (SMILES): CC(C)(C)n1nc(CN2Cc3ccccc3S2(=O)=O)cc1-c1ccc(C2CCCCC2)cc1
- inhibition [2]: 9.86%

Structure (SMILES): CC(C)c1cc(CN2Cc3ccccc3S2(=O)=O)nn1-c1ccc(F)cc1
- activity at 0.25 h, 10 µM [7]: 110%
- Cmax [10]: 100 ng/mL
- activity at 0.25 h, 10 µM [3]: 45.7%
- AUC(0-t) [11]: 2630 ng·h/mL
- IC50 [4]: 2.32 µM
- Tmax [12]: 2.5 h
- Activity [13]: Active
- AUC(0-inf) [14]: 2980 ng·h/mL
- inhibition [2]: 71.6%
- Kp at 2 h [15]: 1.28
- half-life [16]: 1.96 h
- Activity [17]: inactive
- half-life [18]: 2.94 h
- Activity [19]: inactive
- AUC(0-t) [20]: 243 ng·h/mL
- activity at 0.25 h, 10 µM [5]: 103%
- MRT [21]: 1.7 h
- remaining at 0.5 h, 1 µM [1]: 102%
- Kp at 2 h [22]: 0.13
- Activity [23]: inactive
- bioavailability [24]: 9.2%
- activity at 0.25 h, 10 µM [6]: 90.6%
- Activity [25]: inactive
- AUC(0-inf) [26]: 274 ng·h/mL
- clearance [27]: 57.7 mL/min/kg

Structure (SMILES): CC(C)c1cc(CN2Cc3ccccc3S2(=O)=O)nn1-c1c(Cl)cccc1Cl
- inhibition [2]: 29.5%
